In assay [1] the test system is OXE receptor. Conditions: cited from earlier work.
The test system of another assay is neutrophil migration. The settings on record: cited from earlier work.
Assay [2] has as its system response of neutrophils to LTB4. As to the kind of experiment: LTB4-induced calcium mobilization in human neutrophils. Conditions: compound 10 µM, LTB4 10 nM. Format: cell-based. In a few lines: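 Neutrophils from whole blood of healthy human donors, suspended in phosphate-buffered saline, loaded with indo-1, and moved to a cuvette with CaCl₂ (1.8 mM) and MgCl₂ (1 mM) 5 min before the run. Fluorescence was read at 37 °C in a spectrofluorimeter. After a stable baseline, vehicle or test compound was added, then LTB4 (10 nM) 2 min later. Digitonin followed to give maximal response.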

Assay [3] deals with OXE receptor (Homo sapiens, UniProt Q8TDS5). Format: cell-based.

“Also recorded” adds a separate entry of the source.

Chain of OXE receptor (Homo sapiens, UniProt Q8TDS5) (Q8TDS5 whole entry): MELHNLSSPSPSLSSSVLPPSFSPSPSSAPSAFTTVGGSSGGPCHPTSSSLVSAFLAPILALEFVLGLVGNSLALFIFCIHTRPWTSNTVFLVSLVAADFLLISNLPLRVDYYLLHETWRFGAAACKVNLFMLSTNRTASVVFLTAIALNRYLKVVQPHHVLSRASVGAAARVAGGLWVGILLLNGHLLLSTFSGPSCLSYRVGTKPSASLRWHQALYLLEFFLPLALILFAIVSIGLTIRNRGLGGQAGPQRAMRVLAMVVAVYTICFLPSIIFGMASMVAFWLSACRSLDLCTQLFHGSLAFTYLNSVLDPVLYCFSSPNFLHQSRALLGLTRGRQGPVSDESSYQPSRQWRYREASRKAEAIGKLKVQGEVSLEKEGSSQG

On to `CCCCC/C=C\C[C@H](O)/C=C/C=C\C=C\C(=O)CCCC(=O)O` [5-oxo-12S-HETE 6, 5-oxo-12S-HETE], for which the “effect on intracellular Ca++ levels in neutrophils” value in the assay with OXE receptor [1] (compound alone) was “virtually no effect”. Also, the “block of 5-oxo-ETE-induced Ca++ mobilization” value in the assay on OXE receptor [1] (neutrophils) is given as “low µmolar range”. For the same compound, the “effect on 5-oxo-ETE-induced neutrophil migration” value with neutrophil migration is “inhibited”.
In the case of `CCCCCCc1cc2ccccc2n1C(=O)CCCC(=O)O` [Compound 26, 5-(2-Hexyl-1H-indol-1-yl)-5-oxo-valeric acid], the “effect on the response of neutrophils to LTB4” value in assay [2] was “virtually no effect”. On OXE receptor [3] (compound 1 µM, 5-oxo-ETE 10 nM), the “inhibition of the effect of 5-oxo-ETE” value is given as “substantially inhibited”. Also, on OXE receptor [3] (compound 10 µM, 5-oxo-ETE 10 nM), the “inhibition of the response to 5-oxo-ETE” value is given as “completely inhibiting”.
As to `O=C(O)CCCC(=O)n1ccc2ccccc21` [Compound 10, 5-(1H-indol-1-yl)-5-oxopentanoic acid], the “mobilization of intracellular calcium by the compound alone (agonist activity)” value on OXE receptor [3] (compound 30 µM added to neutrophils) is recorded as “neither mobilized intracellular calcium”. Moreover, at OXE receptor [3] (compound 30 µM, 5-oxo-ETE 10 nM added 2 min later), the “effect on the response to 5-oxo-ETE (antagonist activity)” value was “nor altered the response to 5-oxo-ETE; also recorded: does not affect calcium mobilization”.
Regarding `CCCCCCc1cc2ccc(Cl)cc2n1C(=O)CCCC(=O)O` [Compound 39, 5-(6-Chloro-2-hexyl-1H-indol-1-yl)-5-oxo-valeric acid], the concentration for half-maximal inhibition (IC50) against OXE receptor [3] came to 400 ± 30 nM. Also, the “increase in potency compared with non-chlorinated compound 26” value on OXE receptor [3] (5-oxo-ETE-induced calcium mobilization, IC50 ratio) is on record as “about 4 fold”.

The values are drawn from paper PMC3800034 (Journal of medicinal chemistry, 2013).
